Experimental data taken from ChEMBL document CHEMBL2321753, “Synthesis and biological evaluation of radioiodinated quinacrine-based derivatives for SPECT imaging of Aβ plaques” (Eur J Med Chem, 2013).

Assays:
Liver [1] = experiment: Biodistribution in ddY mouse liver at 0.1 to 0.4 uCi, iv after 2 mins by gamma counting; type: ADME, organism-based; conditions: in vivo
How it was run: (§1)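 [125I]ligand (0.1–0.4 µCi) in 100 µL PBS (pH 7.4) containing 30 µL DMSO, injected into the tail vein of ddY mice (5 weeks, 22–25 g). Mice sacrificed at 2, 10, 30 and 60 min. Organs removed, weighed and gamma-counted. Values are % injected dose per gram, except stomach as % dose per organ. Mean (SD) of 3–6 mice per time point.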

Spleen [2] = experiment: Biodistribution in ddY mouse spleen at 0.1 to 0.4 uCi, iv after 10 mins by gamma counting; type: ADME, organism-based; conditions: in vivo; how it was run: as §1
Spleen [3] = experiment: Biodistribution in ddY mouse spleen at 0.1 to 0.4 uCi, iv after 2 mins by gamma counting; type: ADME, organism-based; conditions: in vivo; how it was run: as §1
Spleen [4] = experiment: Biodistribution in ddY mouse spleen at 0.1 to 0.4 uCi, iv after 30 mins by gamma counting; type: ADME, organism-based; conditions: in vivo, 0.5 h; how it was run: as §1
Intestine [5] = experiment: Biodistribution in ddY mouse intestine at 0.1 to 0.4 uCi, iv after 2 mins by gamma counting; type: ADME, organism-based; conditions: in vivo; how it was run: as §1
Stomach [6] = experiment: Biodistribution in ddY mouse stomach assessed per organ at 0.1 to 0.4 uCi, iv after 2 mins by gamma counting; type: ADME, organism-based; conditions: in vivo; how it was run: as §1
Liver [7] = experiment: Biodistribution in ddY mouse liver at 0.1 to 0.4 uCi, iv after 60 mins by gamma counting; type: ADME, organism-based; conditions: in vivo, 1 h; how it was run: as §1
Liver [8] = experiment: Biodistribution in ddY mouse liver at 0.1 to 0.4 uCi, iv after 30 mins by gamma counting; type: ADME, organism-based; conditions: in vivo, 0.5 h; how it was run: as §1
Lung [9] = experiment: Biodistribution in ddY mouse lung at 0.1 to 0.4 uCi, iv after 30 mins by gamma counting; type: ADME, organism-based; conditions: in vivo, 0.5 h; how it was run: as §1
Brain [10] = experiment: Biodistribution in ddY mouse brain at 0.1 to 0.4 uCi, iv after 2 mins by gamma counting; type: ADME, organism-based; conditions: in vivo; how it was run: as §1
Lung [11] = experiment: Biodistribution in ddY mouse lung at 0.1 to 0.4 uCi, iv after 2 mins by gamma counting; type: ADME, organism-based; conditions: in vivo; how it was run: as §1
Pancreas [12] = experiment: Biodistribution in ddY mouse pancreas at 0.1 to 0.4 uCi, iv after 30 mins by gamma counting; type: ADME, organism-based; conditions: in vivo, 0.5 h; how it was run: as §1
Stomach [13] = experiment: Biodistribution in ddY mouse stomach assessed per organ at 0.1 to 0.4 uCi, iv after 60 mins by gamma counting; type: ADME, organism-based; conditions: in vivo, 1 h; how it was run: as §1
Heart [14] = experiment: Biodistribution in ddY mouse heart at 0.1 to 0.4 uCi, iv after 60 mins by gamma counting; type: ADME, organism-based; conditions: in vivo, 1 h; how it was run: as §1
Blood [15] = experiment: Biodistribution in ddY mouse blood at 0.1 to 0.4 uCi, iv after 10 mins by gamma counting; type: ADME, organism-based; conditions: in vivo; how it was run: as §1
Kidney [16] = experiment: Biodistribution in ddY mouse kidney at 0.1 to 0.4 uCi, iv after 30 mins by gamma counting; type: ADME, organism-based; conditions: in vivo, 0.5 h; how it was run: as §1
Brain [17] = experiment: Biodistribution in ddY mouse brain at 0.1 to 0.4 uCi, iv after 60 mins by gamma counting; type: ADME, organism-based; conditions: in vivo, 1 h; how it was run: as §1
[18] = n-octanol-sodium phosphate buffer partition co-efficient, log D of the compound at pH 7.4 by shake flask method; type: physicochemical
How it was run: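 Shake-flask partition between n-octanol and sodium phosphate buffer, pH 7.4, shaken 10 min at room temperature, then centrifuged. Weighed 0.5 mL samples of each layer counted. log D from the ratio of cpm per gram of octanol to cpm per gram of buffer; n = 3.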

Kidney [19] = experiment: Biodistribution in ddY mouse kidney at 0.1 to 0.4 uCi, iv after 60 mins by gamma counting; type: ADME, organism-based; conditions: in vivo, 1 h; how it was run: as §1
Intestine [20] = experiment: Biodistribution in ddY mouse intestine at 0.1 to 0.4 uCi, iv after 60 mins by gamma counting; type: ADME, organism-based; conditions: in vivo, 1 h; how it was run: as §1
Brain [21] = experiment: Biodistribution in ddY mouse brain at 0.1 to 0.4 uCi, iv after 30 mins by gamma counting; type: ADME, organism-based; conditions: in vivo, 0.5 h; how it was run: as §1
Lung [22] = experiment: Biodistribution in ddY mouse lung at 0.1 to 0.4 uCi, iv after 60 mins by gamma counting; type: ADME, organism-based; conditions: in vivo, 1 h; how it was run: as §1
Intestine [23] = experiment: Biodistribution in ddY mouse intestine at 0.1 to 0.4 uCi, iv after 30 mins by gamma counting; type: ADME, organism-based; conditions: in vivo, 0.5 h; how it was run: as §1
Heart [24] = experiment: Biodistribution in ddY mouse heart at 0.1 to 0.4 uCi, iv after 10 mins by gamma counting; type: ADME, organism-based; conditions: in vivo; how it was run: as §1
Kidney [25] = experiment: Biodistribution in ddY mouse kidney at 0.1 to 0.4 uCi, iv after 10 mins by gamma counting; type: ADME, organism-based; conditions: in vivo; how it was run: as §1
Liver [26] = experiment: Biodistribution in ddY mouse liver at 0.1 to 0.4 uCi, iv after 10 mins by gamma counting; type: ADME, organism-based; conditions: in vivo; how it was run: as §1
Kidney [27] = experiment: Biodistribution in ddY mouse kidney at 0.1 to 0.4 uCi, iv after 2 mins by gamma counting; type: ADME, organism-based; conditions: in vivo; how it was run: as §1
Blood [28] = experiment: Biodistribution in ddY mouse blood at 0.1 to 0.4 uCi, iv after 30 mins by gamma counting; type: ADME, organism-based; conditions: in vivo, 0.5 h; how it was run: as §1
Pancreas [29] = experiment: Biodistribution in ddY mouse pancreas at 0.1 to 0.4 uCi, iv after 2 mins by gamma counting; type: ADME, organism-based; conditions: in vivo; how it was run: as §1
Blood [30] = experiment: Biodistribution in ddY mouse blood at 0.1 to 0.4 uCi, iv after 2 mins by gamma counting; type: ADME, organism-based; conditions: in vivo; how it was run: as §1
Spleen [31] = experiment: Biodistribution in ddY mouse spleen at 0.1 to 0.4 uCi, iv after 60 mins by gamma counting; type: ADME, organism-based; conditions: in vivo, 1 h; how it was run: as §1
Pancreas [32] = experiment: Biodistribution in ddY mouse pancreas at 0.1 to 0.4 uCi, iv after 60 mins by gamma counting; type: ADME, organism-based; conditions: in vivo, 1 h; how it was run: as §1
Intestine [33] = experiment: Biodistribution in ddY mouse intestine at 0.1 to 0.4 uCi, iv after 10 mins by gamma counting; type: ADME, organism-based; conditions: in vivo; how it was run: as §1
Lung [34] = experiment: Biodistribution in ddY mouse lung at 0.1 to 0.4 uCi, iv after 10 mins by gamma counting; type: ADME, organism-based; conditions: in vivo; how it was run: as §1
Stomach [35] = experiment: Biodistribution in ddY mouse stomach assessed per organ at 0.1 to 0.4 uCi, iv after 10 mins by gamma counting; type: ADME, organism-based; conditions: in vivo; how it was run: as §1
Heart [36] = experiment: Biodistribution in ddY mouse heart at 0.1 to 0.4 uCi, iv after 2 mins by gamma counting; type: ADME, organism-based; conditions: in vivo; how it was run: as §1
Stomach [37] = experiment: Biodistribution in ddY mouse stomach assessed per organ at 0.1 to 0.4 uCi, iv after 30 mins by gamma counting; type: ADME, organism-based; conditions: in vivo, 0.5 h; how it was run: as §1
Blood [38] = experiment: Biodistribution in ddY mouse blood at 0.1 to 0.4 uCi, iv after 60 mins by gamma counting; type: ADME, organism-based; conditions: in vivo, 1 h; how it was run: as §1
Brain [39] = experiment: Ratio of drug level in brain after 2 mins to brain after 60 mins in ddY mouse brain at 0.1 to 0.4 uCi, iv; type: ADME, organism-based; conditions: in vivo
How it was run: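 ddY mice (5 weeks, 22–25 g) given [125I]ligand (0.1–0.4 µCi) iv in PBS/DMSO. Brain radioactivity (% dose/g) measured by gamma counting at 2 and 60 min, and the 2 min/60 min ratio taken as a washout index.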

Pancreas [40] = experiment: Biodistribution in ddY mouse pancreas at 0.1 to 0.4 uCi, iv after 10 mins by gamma counting; type: ADME, organism-based; conditions: in vivo; how it was run: as §1
Brain [41] = experiment: Biodistribution in ddY mouse brain at 0.1 to 0.4 uCi, iv after 10 mins by gamma counting; type: ADME, organism-based; conditions: in vivo; how it was run: as §1
Heart [42] = experiment: Biodistribution in ddY mouse heart at 0.1 to 0.4 uCi, iv after 30 mins by gamma counting; type: ADME, organism-based; conditions: in vivo, 0.5 h; how it was run: as §1

CNc1c2ccc([125I])cc2nc2ccc(OC)cc12
Drug uptake (Liver [1]): 17.25 % ID/g | Drug uptake (Spleen [2]): 9.14 % ID/g | Drug uptake (Spleen [3]): 7.6 % ID/g | Drug uptake (Spleen [4]): 6.02 % ID/g | Drug uptake (Intestine [5]): 3.82 % ID/g | Drug uptake (Stomach [6]): 1.71 %ID | Drug uptake (Liver [7]): 7.52 % ID/g | Drug uptake (Liver [8]): 8.26 % ID/g | Drug uptake (Lung [9]): 4.38 % ID/g | Drug uptake (Brain [10]): 2.97 % ID/g | Drug uptake (Lung [11]): 15.8 % ID/g | Drug uptake (Pancreas [12]): 3.55 % ID/g | Drug uptake (Stomach [13]): 5.58 %ID | Drug uptake (Heart [14]): 0.84 % ID/g | Drug uptake (Blood [15]): 1.18 % ID/g | Drug uptake (Kidney [16]): 10.25 % ID/g | Drug uptake (Brain [17]): 0.33 % ID/g | logD [18]: 2.14 | Drug uptake (Kidney [19]): 6 % ID/g | Drug uptake (Intestine [20]): 23.83 % ID/g | Drug uptake (Brain [21]): 0.95 % ID/g | Drug uptake (Lung [22]): 2.3 % ID/g | Drug uptake (Intestine [23]): 19.47 % ID/g | Drug uptake (Heart [24]): 2.8 % ID/g | Drug uptake (Kidney [25]): 11.89 % ID/g | Drug uptake (Liver [26]): 16.41 % ID/g | Drug uptake (Kidney [27]): 12.98 % ID/g | Drug uptake (Blood [28]): 0.85 % ID/g | Drug uptake (Pancreas [29]): 6.91 % ID/g | Drug uptake (Blood [30]): 1.75 % ID/g | Drug uptake (Spleen [31]): 4.45 % ID/g | Drug uptake (Pancreas [32]): 1.63 % ID/g | Drug uptake (Intestine [33]): 9.11 % ID/g | Drug uptake (Lung [34]): 5.62 % ID/g | Drug uptake (Stomach [35]): 3.71 %ID | Drug uptake (Heart [36]): 7.79 % ID/g | Drug uptake (Stomach [37]): 4.63 %ID | Drug uptake (Blood [38]): 0.56 % ID/g | Ratio (Brain [39]): 9 | Drug uptake (Pancreas [40]): 6.92 % ID/g | Drug uptake (Brain [41]): 2.34 % ID/g | Drug uptake (Heart [42]): 1.46 % ID/g

COc1ccc2nc3cc([125I])ccc3c(OC)c2c1
Drug uptake (Liver [1]): 18.77 % ID/g | Drug uptake (Spleen [2]): 2.12 % ID/g | Drug uptake (Spleen [3]): 3.75 % ID/g | Drug uptake (Spleen [4]): 1.87 % ID/g | Drug uptake (Intestine [5]): 2.59 % ID/g | Drug uptake (Stomach [6]): 1.86 %ID | Drug uptake (Liver [7]): 5.8 % ID/g | Drug uptake (Liver [8]): 13.65 % ID/g | Drug uptake (Lung [9]): 3.28 % ID/g | Drug uptake (Brain [10]): 4.41 % ID/g | Drug uptake (Lung [11]): 5.95 % ID/g | Drug uptake (Pancreas [12]): 1.33 % ID/g | Drug uptake (Stomach [13]): 4.36 %ID | Drug uptake (Heart [14]): 1.1 % ID/g | Drug uptake (Blood [15]): 2.19 % ID/g | Drug uptake (Kidney [16]): 4.41 % ID/g | Drug uptake (Brain [17]): 0.37 % ID/g | Drug uptake (Kidney [19]): 2.77 % ID/g | Drug uptake (Intestine [20]): 20.17 % ID/g | Drug uptake (Brain [21]): 0.82 % ID/g | Drug uptake (Lung [22]): 2.04 % ID/g | Drug uptake (Intestine [23]): 16.78 % ID/g | Drug uptake (Heart [24]): 1.82 % ID/g | Drug uptake (Kidney [25]): 4.69 % ID/g | Drug uptake (Liver [26]): 20.85 % ID/g | Drug uptake (Kidney [27]): 8.07 % ID/g | Drug uptake (Blood [28]): 2.59 % ID/g | Drug uptake (Pancreas [29]): 5.41 % ID/g | Drug uptake (Blood [30]): 2.14 % ID/g | Drug uptake (Spleen [31]): 1.24 % ID/g | Drug uptake (Pancreas [32]): 1.1 % ID/g | Drug uptake (Intestine [33]): 6.41 % ID/g | Drug uptake (Lung [34]): 3.37 % ID/g | Drug uptake (Stomach [35]): 3.51 %ID | Drug uptake (Heart [36]): 5.83 % ID/g | Drug uptake (Stomach [37]): 5.97 %ID | Drug uptake (Blood [38]): 1.77 % ID/g | Ratio (Brain [39]): 11.9 | Drug uptake (Pancreas [40]): 2.03 % ID/g | Drug uptake (Brain [41]): 2.14 % ID/g | Drug uptake (Heart [42]): 1.59 % ID/g
